Data on one molecule can be found in paper PMC8738139 (Neuron, 2021).

The target of the assay is CNGA1 (Homo sapiens, UniProt P29973+Q14028). In words: cryo-EM structures. The format is cell-based. Summed up:
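HEK293 cells co-transfected with human CNGA1/B1 and a GFP marker, then trypsinised and re-plated 48 h later. Whole-cell currents recorded at 100 mV. Pipette: 140 mM KCl, 5 mM EGTA, 10 mM HEPES pH 7.4, 1 mM cGMP. Bath: 140 mM NaCl, 4 mM KCl, 1 mM EGTA, 10 mM HEPES pH 7.4 plus varied test compound. Ki from Hill fit; mean ± SEM, n=5.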

Chain of CNGA1 (P29973 141-686): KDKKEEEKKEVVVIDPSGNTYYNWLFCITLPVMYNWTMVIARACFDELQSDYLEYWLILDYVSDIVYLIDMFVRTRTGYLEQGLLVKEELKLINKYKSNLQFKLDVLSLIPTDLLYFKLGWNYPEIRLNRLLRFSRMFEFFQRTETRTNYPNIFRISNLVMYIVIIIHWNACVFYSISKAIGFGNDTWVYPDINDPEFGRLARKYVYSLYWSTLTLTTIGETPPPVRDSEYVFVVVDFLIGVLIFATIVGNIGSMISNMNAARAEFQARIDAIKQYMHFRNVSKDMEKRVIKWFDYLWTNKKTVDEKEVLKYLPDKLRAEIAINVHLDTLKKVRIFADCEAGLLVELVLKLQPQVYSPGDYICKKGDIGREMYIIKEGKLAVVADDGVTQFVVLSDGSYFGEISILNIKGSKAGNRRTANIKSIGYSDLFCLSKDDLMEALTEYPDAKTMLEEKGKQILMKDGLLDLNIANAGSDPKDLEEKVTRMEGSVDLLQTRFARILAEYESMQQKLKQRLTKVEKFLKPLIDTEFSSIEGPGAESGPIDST
Chain of CNGA1 (Q14028 456-1251): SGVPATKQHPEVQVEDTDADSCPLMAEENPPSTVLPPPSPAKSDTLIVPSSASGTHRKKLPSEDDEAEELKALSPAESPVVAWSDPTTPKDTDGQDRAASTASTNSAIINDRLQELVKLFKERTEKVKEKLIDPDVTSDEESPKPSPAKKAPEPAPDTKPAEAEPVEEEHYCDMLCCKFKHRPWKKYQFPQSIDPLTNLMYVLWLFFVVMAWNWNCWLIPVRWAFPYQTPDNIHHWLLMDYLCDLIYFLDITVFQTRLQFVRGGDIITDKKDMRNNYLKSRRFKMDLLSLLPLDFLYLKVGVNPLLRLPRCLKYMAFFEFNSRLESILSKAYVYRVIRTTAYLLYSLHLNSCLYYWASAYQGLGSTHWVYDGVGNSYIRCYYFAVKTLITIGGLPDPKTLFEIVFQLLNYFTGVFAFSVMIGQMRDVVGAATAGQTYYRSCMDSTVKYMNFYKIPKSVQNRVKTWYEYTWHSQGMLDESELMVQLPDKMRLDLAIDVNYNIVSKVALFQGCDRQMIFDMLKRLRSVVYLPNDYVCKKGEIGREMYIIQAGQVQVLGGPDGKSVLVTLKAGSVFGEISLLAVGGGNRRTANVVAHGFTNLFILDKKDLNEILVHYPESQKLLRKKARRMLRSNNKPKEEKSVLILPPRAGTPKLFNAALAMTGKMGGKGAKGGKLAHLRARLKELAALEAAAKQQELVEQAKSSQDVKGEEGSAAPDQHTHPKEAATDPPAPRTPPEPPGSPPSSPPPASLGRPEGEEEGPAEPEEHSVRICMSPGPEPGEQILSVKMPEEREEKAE

For the molecule `COc1ccc([C@H]2Sc3ccccc3N(CCN(C)C)C(=O)[C@H]2OC(C)=O)cc1` [L-cis-Diltiazem], the Ki (usually a dissociation constant, usually derived from enzyme kinetics or from competition with a known ligand) came to 3.68 ± 0.13 µM.
